# Test results as given in article PMC10072318 (Bioorganic & medicinal chemistry letters, 2023).
# “Also recorded” adds a separate entry of the source.
# Columns and labels:
# adult S. mansoni = assay: Adult S. mansoni severity score assay; type: cell-based, Schistosoma mansoni; conditions: for Antischistosomal activity in words: 5 μM, SAR discussion
# How it was run: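 Adult worms were exposed to the test compound at 5 μM. Responses were scored visually at 1, 5, 24 and 48 h using a constrained nomenclature of descriptors for the worm's responses to chemical insult. Each descriptor carries a value, and these values are summed into a severity score ranging from 0 (no activity) to 4 (maximum activity).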
# [1] = tested on: S. mansoni schistosomula (post-infective larvae); conditions: cited from earlier work
# S. mansoni adults = conditions: cited from earlier work
Compound,Antischistosomal activity in words (adult S. mansoni),other results
O=C(Nc1ccccc1)c1ccc(C(F)(F)F)cc1 [compound 6],inactive,
O=C(Nc1ccccc1)c1ccc(F)cc1 [compound 23],inactive,
O=C(Nc1ccc(F)c(F)c1)c1ccc(F)cc1 [compound 13],activity was essentially compromised,
O=C(Nc1cccc(C(F)(F)F)c1)c1ccc(F)cc1 [compound 16],activity was essentially abolished,
Cc1ccc(NC(=O)c2ccc(C(F)(F)F)cc2)cc1C [compound 7],retains substantial potency,
COc1ccc(NC(=O)c2ccc(C(F)(F)F)cc2)cc1OC [compound 8],inactive; also recorded: eliminated activity,
O=C(Nc1cccc(C(F)(F)F)c1)c1ccccc1 [compound 15],abolished activity,
O=C(Nc1ccc(C(F)(F)F)c(C(F)(F)F)c1)c1cc(Cl)ccc1O [compound 1],,Killing of S. mansoni schistosomula in vitro [1]: kill S. mansoni adults[6] and schistosomula; Killing of S. mansoni adults in vitro (S. mansoni adults): kill S. mansoni adults
O=C(Nc1ccc(Cl)c(Cl)c1)c1ccccc1 [compound 25],some activity was retained,
Cc1ccc(NC(=O)c2ccccc2)cc1C [compound 14],abolished activity,
O=C(Nc1ccc(Cl)c(Cl)c1)c1ccc(C(F)(F)F)cc1 [compound 9],,Time by which adult worm integrity was severely compromised (adult S. mansoni): ≤ 1 h
N#Cc1ccc(C(=O)Nc2cccc(C(F)(F)F)c2)cc1 [compound 18],abolished activity,
O=C(Nc1cccc(C(F)(F)F)c1)c1ccc(C(F)(F)F)cc1 [compound 11],,Time by which adult worm integrity was severely compromised (adult S. mansoni): ≤ 1 h
"O=C(Nc1ccc(Cl)nn1)c1cccc(F)c1 [compound 31, N-(6-chloropyridazin-3-yl)-3-fluorobenzamide]",inactive,
